Compound activity (PubChem BioAssay)
The full list was thinned out, with hits kept by preference.
T cruzi inh: T. cruzi replication inhibition | T. cruzi beta-gal in NIH3T3, luminescence, 90 h | inhibition, % (test concentration not listed) | actives 1.4% (n = 300,000);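 active = mean inhibition across valid replicates above about 55%, limit read from the data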;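 note: signal also drops with host cell toxicity which is not excluded here; higher percent means less beta-gal luminescence so fewer parasites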
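Test system: β-gal T. cruzi (Tulahuen C4) inside NIH/3T3 cells / Quantity: 5,000 cells/well / Measured by: luminescence from GalScreen with 0.05% NP40, read after 60 min / Medium: DMEM plus 2% FBS / Measure: parasite load inhibition, % / Reagent: Tulahuen C4 trypomastigotes, 5000/well / Schedule: co-culture of at least 90 h after 3 h attachment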
Hep lipid drop: hepatic lipid droplet formation modulation. actives 0.4% (n = 240,000). AML12 mouse hepatocytes, oleate lipid droplets, BODIPY imaging. inhibition, % at 6.5 µM;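 active = lipid droplet intensity inhibited by at least 50%, with more than 500 cells counted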
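Material – mouse AML12 hepatocyte cell line, fixed after treatment · Compound dosing – one dose, 6.5 µM compound · Times – compound with oleate, overnight · Measured by – Image-based BODIPY and DAPI two-channel analysis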
Lmaj promast: reduces viability of Leishmania major promastigotes | resazurin fluorescence viability | inhibition, % at 10 µM | actives 9% (n = 200,000); in the data active = inhibition above about 50%;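 note: promastigotes grown with compound for 44 hours at 28 °C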
DTT redox prof: compounds producing H2O2 with reducing agent – biochemical, NIH compound library profiling, artefact control for MLSCN library redox annotation, primary screen. DTT-dependent redox cycling H2O2, phenol red/HRP absorbance; 100% = 100 µM peroxide control, 0% = buffer. activation, % at 10 µM. actives 0.03% (n = 200,000);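 active = activation of at least 50% relative to the plate's high and low controls in the primary single-dose screen; inactive = activation below 50%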;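 note: compound incubated with DTT at 0.8 mM final as the reducing agent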
MPTP block: blocks calcium-induced mitochondrial swelling; inhibition, % at 10 µM; isolated mouse mitochondria, Ca2+ swelling absorbance, 30 min; actives 1.4% (n = 360,000); AID 602449;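 active = inhibition of 50% or more, scaled per plate between neutral and stimulator controls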
MPTP counter: Rhodamine 123 counter-screen of mitochondrial pore hits | actives 78% (n = 5,000) | isolated mitochondria, membrane potential, Rhodamine 123 fluorescence | inhibition, % at 10 µM | shares compounds with MPTP block | AID 624504; in the data active = inhibition above about 22%
MPTP abs DR: dose response confirmation of mitochondrial permeability transition pore inhibitors; actives 58% (n = 780); shares compounds with MPTP block; AID 651561; IC50, µM; isolated mitochondria swelling, absorbance; in the data active = IC50 below about 20 µM
MPTP cs DR: MPTP inhibitor counter-screen activity, dose response; shares compounds with MPTP block; isolated mitochondria counterscreen, fluorescence read-out; IC50, µM; actives 49% (n = 780); in the data active = IC50 below about 80 µM
A number is an active result; – = inactive; · = not tested or not shown.

SMILES | T cruzi inh | Hep lipid drop | Lmaj promast | DTT redox prof | MPTP block | MPTP counter | others
Cc1cc(OCC(=O)Nc2ccc(Br)cc2)cc2c1C(=O)CC(C)(C)O2 | – | – | · | · | 61.8 | 67.5
O=[N+]([O-])c1nn(-c2ccccc2)n(O)c1=NCc1ccc2c(c1)OCO2 | – | · | – | – | – | ·
CCOC(=O)C(=CNc1ccc(Oc2cncc(Cl)c2)nc1)C(=O)OCC | – | – | · | · | – | ·
O=C(CCN1C(=O)/C(=C/c2ccccc2)SC1=S)N1CCCCCC1 | – | – | · | · | 77 | 82
CC(=O)NC(c1ccco1)c1cc(F)c2cccnc2c1O (stereo not drawn) | · | · | · | · | – | ·
COC(=O)c1c(NC(=S)Nc2ccccc2Cl)sc(C)c1C | – | · | – | – | 55.5 | 70.0
O=C(Nc1ccc(Cl)c(Cl)c1)Nc1cc(S(=O)(=O)N2CCOCC2)ccc1N1CCCC1 | – | – | 68.7 | – | 93.5 | 68.0
Nc1nc(Cl)cc(N2CCC(c3cc(-c4ccc(Cl)cc4Cl)n[nH]3)CC2)n1 | – | · | – | – | 64.5 | 63.0
COc1ccc(CN2C(=O)CS/C2=N/N=C/c2cccs2)cc1 | – | – | · | · | 82 | 62
CC(=O)Oc1c(I)cc(I)cc1C(=O)Nc1ccc(Cl)cc1 | – | – | · | · | 70 | 69
Cc1nonc1NC(=O)CSc1nc(CCC2CCCC2)nc2ccccc12 | – | – | · | · | 65.8 | 82.0
Oc1ccccc1N=Nc1nc(-c2ccccc2)c(-c2ccccc2)[nH]1 | 63.3 | – | 100.0 | – | 75.6 | 53.7
CCOc1ccc(C(c2c(NC(=O)c3ccco3)sc(C)c2C)N2CCOCC2)cc1 (stereo not drawn) | · | · | · | · | – | ·
CC(=O)N1c2ccccc2C2CCCC[C@H]21 (stereo partly drawn) | · | · | · | · | – | ·
Cc1ccc(N2CC(C(=O)N/N=C/c3cccc([N+](=O)[O-])c3)CC2=O)cc1 (stereo not drawn) | – | – | – | – | – | ·
O=C(Nc1cccc(Cl)c1)N(CCN1CCOCC1)Cc1cccc(Cl)c1 | – | – | – | – | 85.1 | 91.3
Cc1ccc(-c2ccc(/C=N/O)o2)cc1[N+](=O)[O-] | – | – | – | – | – | ·
Cc1ccc(/C=C/C(=O)c2ccc([N+](=O)[O-])o2)cc1 | – | · | · | · | · | ·
COc1cc(/C=N/NC(=O)Nc2cccc3nsnc23)cc(OC)c1OC | – | – | – | – | – | ·
O=C(CCN1C(=O)/C(=C/c2ccccc2)SC1=S)NNC(=O)c1cccnc1 | – | – | – | – | 88 | 74
Cc1ccc(S(=O)(=O)Nc2ccc3nc(C)sc3c2)cc1 | – | · | – | – | 68 | 105
O=C(NC(NC(=S)Nc1ccc(Cl)cc1Cl)C(Cl)(Cl)Cl)c1cccc([N+](=O)[O-])c1 (stereo not drawn) | 73.9 | · | 100.4 | – | 93.7 | 79.5
Cc1ccc2nc(SCc3nc4c(cnn4-c4ccccc4)c(=O)[nH]3)[nH]c2c1 | – | · | – | – | 73.4 | 85.1
Fc1ccc(-c2csc(-c3ccncc3)n2)cc1 | – | – | – | – | – | ·
CCOc1ccccc1C(=O)N/N=C/c1cccc2cccnc12 | – | · | – | – | – | ·
SMILES | T cruzi inh | Hep lipid drop | Lmaj promast | DTT redox prof | MPTP block | MPTP counter | others
O=C(/C=C/c1ccc(Cl)cc1Cl)NCCSCc1ccccc1 | – | – | – | – | 92 | 82
CCn1cc(CNC(=O)c2cccc([N+](=O)[O-])c2)c(C)n1 | – | – | – | – | – | ·
CC(=O)Nc1ccc(OCC(=O)N2CCC(Cc3ccccc3)CC2)cc1 | – | – | – | – | – | ·
CCc1ccc(/C(C)=N\Nc2ccc([N+](=O)[O-])cc2)cc1 | – | · | – | – | 58 | 51
COc1nc(N(C)C)nc(N(C#N)S(=O)(=O)c2ccc(C)cc2)n1 | – | – | · | · | – | ·
COC(=O)c1sccc1N/N=C/c1cccc(Oc2ccccc2)c1 | – | – | – | – | 64 | – | MPTP abs DR=–;MPTP cs DR=–
Cc1cc(C)c(CN2CCN(C(=O)Cn3cnc4c(OCc5ccccc5)ncnc43)CC2)c(C)c1 | · | · | · | · | 67 | 84
Fc1ccc(NC(=S)Nc2cc(-c3ccccc3)[nH]n2)cc1Cl | – | – | – | – | 66.3 | 82.1
O=C(NC1CCN(Cc2ccccc2)CC1)c1cccc(NS(=O)(=O)c2ccc(Br)cc2)c1 | · | · | · | · | – | ·
CCOC(=O)c1sc(NC(=O)c2cc(-c3ccccc3)nc3ccccc23)c(C#N)c1C | · | · | – | – | 107 | 78
COc1ccc(/C=N/NC(=O)c2cccnc2)cc1CSc1ccccn1 | – | – | · | · | – | ·
Cc1ccc2nc(N(CCCN(C)C)C(=O)c3ccc(S(=O)(=O)N(C)C)cc3)sc2c1 | – | – | – | – | – | ·
Fc1cccc(Cl)c1-c1nnc2ccc3ccccc3n12 | – | – | – | – | 51 | 31
CC(C)S(=O)(=O)c1csc(NC(=O)Nc2ccc(Cl)cc2)c1 | – | – | · | · | 76 | 79
COCCSc1nnc(NC(=O)CCS(=O)(=O)c2ccccc2)s1 | – | – | · | · | – | ·
Cc1nc2ccc(NC(=O)c3cc(S(=O)(=O)N(C)c4ccccc4)ccc3Cl)cc2s1 | – | – | – | – | 106.6 | 84.2
CC(C(=O)Nc1nc2ccccc2s1)n1cc([N+](=O)[O-])cn1 (stereo not drawn) | – | – | – | – | – | ·
CN(C)CC/C=C1/c2cc(F)ccc2CSc2ccc(F)cc21 | – | – | 98.8 | – | 72.3 | – | MPTP abs DR=14;MPTP cs DR=–
COc1ccc(Nc2c3ccccc3nc3ccccc23)cc1 | – | – | · | · | – | ·
Cc1nc2ccc(NS(=O)(=O)c3ccc4c(c3)OCCO4)cc2s1 | – | – | – | – | 96 | 97
Cc1cc(C)nc(/N=C(\N)Nc2ccc(C(C)C)cc2)n1 | – | – | · | · | 53 | 56
Cc1nnc(SCC(=O)NC(=O)Nc2ccc3c(c2)OCCO3)s1 | – | – | – | – | – | ·
